In ChEMBL document CHEMBL1212850, “Synthesis and biological evaluation of arylidene analogues of Meldrum's acid as a new class of antimalarial and antioxidant agents” (Bioorg Med Chem, 2010):

Legend:
[1] = test system: Plasmodium falciparum; assay: Antimalarial activity against Plasmodium falciparum infected in human O+ erythrocytes after 48 hrs by HRP2-ELISA method; type: functional, organism-based
[2] = test system: Radical scavenging activity; assay: Antioxidant activity assessed as DPPH free radical scavenging activity at 100 uM after 1 hr; type: functional
Method in brief: (§1)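 Test compound at various concentrations added to 60 µM methanolic DPPH. Held 1 h at room temperature, then absorbance read at 517 nm; trolox used as reference standard. Values from three experiments.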

[3] = Antioxidant activity assessed as ABTS free radical scavenging activity at 100 uM after 12 hrs; type: functional
Method in brief: (§2)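 ABTS radical cation made by mixing 7 mM ABTS stock with 2.45 mM potassium persulfate, left 12 h in dark. Ethanolic compound solution added to ABTS solution, absorbance at 734 nm read after mixing up to 6 min. Reported as % ABTS radical scavenged; triplicate.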

[4] = Antioxidant activity assessed as ABTS free radical scavenging activity after 12 hrs; type: functional; method in brief: as §2
[5] = test system: Radical scavenging activity; assay: Antioxidant activity assessed as DPPH free radical scavenging activity after 1 hr; type: functional; method in brief: as §1

| SMILES | IC50 [1] | IC50 [4] | IC50 [5] | inhibition [2] | inhibition [3] |
| --- | --- | --- | --- | --- | --- |
| COc1cc(C=C2C(=O)OC(C)(C)OC2=O)ccc1OCc1ccccc1 | 37.2 µM |  |  | 10.7% | 3.62% |
| CC1(C)OC(=O)C(=Cc2ccccc2[N+](=O)[O-])C(=O)O1 | 39.6 µM |  |  | 6.41% | 1.3% |
| COc1ccc(C=C2C(=O)OC(C)(C)OC2=O)c(OC)c1OC | 34.7 µM |  |  | 5.72% | 13% |
| CC1(C)OC(=O)C(=Cc2ccc3ccccc3c2)C(=O)O1 | 14.3 µM |  |  | 20.6% | 17% |
| CC1(C)OC(=O)C(=Cc2c[nH]c3ccccc23)C(=O)O1 | 41.7 µM |  |  | 1.79% | 3.12% |
| CC1(C)OC(=O)C(=Cc2cccc3ccccc23)C(=O)O1 | 16.1 µM |  |  | 8.88% | 7.55% |
| CC1(C)OC(=O)C(=Cc2ccccc2)C(=O)O1 | 37.8 µM |  |  |  |  |
| COc1ccc(C=C2C(=O)OC(C)(C)OC2=O)cc1 | 36.4 µM |  |  | 5.81% | 9.26% |
| COc1ccc(OC)c(C=C2C(=O)OC(C)(C)OC2=O)c1 | 33.2 µM |  |  | 12.2% | 13.8% |
| CC1(C)OC(=O)C(=Cc2ccc3c(c2)OCO3)C(=O)O1 | 28.1 µM |  |  | 8.2% | 8.25% |
| C[C@@H]1CC[C@H]2[C@@H](C)C(=O)O[C@@H]3O[C@@]4(C)CC[C@@H]1[C@]32OO4 [ARTEMISININ] | 0.0028 µM |  |  |  |  |
| CC1(C)OC(=O)C(=Cc2c3ccccc3cc3ccccc23)C(=O)O1 | > 100 µM |  |  | 8.76% | 10.7% |
| O=C1O[C@H]([C@@H](O)CO)C(O)=C1O [ASCORBIC ACID] |  | 25.5 µM | 22.4 µM | 99.4% | 98% |

More lines, main results first:

| IC50 [1] | IC50 [4] | IC50 [5] | SMILES | inhibition [2] | inhibition [3] |
| --- | --- | --- | --- | --- | --- |
| > 100 µM |  |  | O=C1CCCC(=O)C1=Cc1ccccc1 |  |  |
| 26.1 µM |  |  | COc1ccc(C=C2C(=O)OC(C)(C)OC2=O)cc1OC | 4.74% | 6.84% |
| > 100 µM |  |  | CC1(C)OC(=O)C2(OC2c2ccccc2[N+](=O)[O-])C(=O)O1 (stereo not drawn) |  |  |
| 33.9 µM |  |  | COc1cc(OC)c(OC)cc1C=C1C(=O)OC(C)(C)OC1=O | 6.23% | 9.86% |
| > 100 µM |  |  | CC1(C)OC(=O)C(=Cc2cccs2)C(=O)O1 | 6.32% | 3.77% |
| 34.6 µM |  |  | CC1(C)OC(=O)C(=Cc2ccc(O)cc2)C(=O)O1 | 5.12% | 14.4% |
| 20.2 µM |  |  | COc1cc(C=C2C(=O)OC(C)(C)OC2=O)cc(OC)c1OC | 3.24% | 5.33% |
| 15.5 µM | 30.7 µM | 39.1 µM | CCOc1cc(C=C2C(=O)OC(C)(C)OC2=O)ccc1O | 66.2% | 95.6% |
| 24.3 µM |  |  | CC1(C)OC(=O)C(=C/C=C/c2ccccc2)C(=O)O1 | 53.1% | 20.2% |
| 35.2 µM |  |  | CN(C)c1ccc(C=C2C(=O)OC(C)(C)OC2=O)cc1 | 10.3% | 13.9% |
| 12.4 µM | 72.2 µM | 80 µM | COc1ccc(C=C2C(=O)OC(C)(C)OC2=O)cc1O | 40.2% | 52.8% |
| 9.68 µM | 30.5 µM | 24 µM | COc1cc(C=C2C(=O)OC(C)(C)OC2=O)ccc1O | 76% | 92.6% |
| > 100 µM |  |  | CC1(C)OC(=O)C2(OC2c2ccccc2)C(=O)O1 (stereo not drawn) |  |  |
| 36.1 µM |  |  | COc1ccc(C=C2C(=O)OC(C)(C)OC2=O)cc1OCc1ccccc1 |  |  |
|  | 16.2 µM | 15.7 µM | Cc1c(C)c2c(c(C)c1O)CCC(C)(C(=O)O)O2 (stereo not drawn) [TROLOX] | 99.5% | 99.1% |
| 31.8 µM |  |  | COc1ccc2ccccc2c1C=C1C(=O)OC(C)(C)OC1=O | 9.48% | 4.73% |
